Data set [1] is described as follows: Study 3 food-effect pharmacokinetics. The data set is classed as in vivo, human. The essentials: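 Open-label two-period crossover in healthy men given 10 mg orally on days 1 and 15, fasted or fed. Fasted dosing followed ≥10 h fasting, with water. Fed dosing came within 10 min after a high-fat breakfast (≥900 kcal, ≥35% fat) eaten within 20 min. Plasma was sampled predose to 168 h; urine was pooled to 168 h. Log-transformed Cmax/AUC were analysed by ANOVA with 90% CI of back-transformed LS mean ratios. Tmax used Wilcoxon signed-rank.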

Data set [2] concerns elderly adult men and women. Nature of the data set: Study 2 safety evaluation. The data set is classed as in vivo, human. The note with it: elderly population, single dose of 10 mg. The essentials:
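Elderly Japanese adults aged 65–85 (10 men, 10 women) were randomized 4:1, double-blind, to one oral 10 mg dose or placebo. Dosing was fasted, in the morning of day 1. Participants stayed on site days 1–5 and were discharged day 6. AEs, weight, vital signs, 12-lead ECG and haematology, chemistry, coagulation and urinalysis were recorded. TEAE incidence and intensity were compared with placebo.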

Take `Cc1ccc(Sc2ccccc2N2CCNCC2)c(C)c1` [Vortioxetine, 1‐[2‐(2,4‐dimethylphenylsulfanyl)phenyl]piperazine]: the Tmax in data set [1] (male, human, plasma, oral, 10 mg) stood at 12 h. The “90%CIs for the LS mean ratios of Cmax and AUC (fed vs fasted)” value in data set [1] (single 10 mg, no‐effect boundary 90%CI, 0.8–1.25) is given as “within the no‐effect boundary”. For the same molecule, the safety and tolerability result in data set [2] was “safe and tolerated”.

Values taken from publication PMC5900865 (Clinical Pharmacology in Drug Development, 2017).
